Screens (PubChem)
TAAR1 ag = human TAAR1 agonism. 360,000 tested, 0.99% active. AID 624467. activation, % at 3 µM. CHO RD-HGA16 TAAR1, Fluo-8 calcium fluorescence; vehicle wells 0%, saturating PEA agonist 100%;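 active means activation above the mean activation of all test compounds in the run plus 3 SD, cut at about 38% in these data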
Target sequence (Q96RJ0 whole entry, looked up): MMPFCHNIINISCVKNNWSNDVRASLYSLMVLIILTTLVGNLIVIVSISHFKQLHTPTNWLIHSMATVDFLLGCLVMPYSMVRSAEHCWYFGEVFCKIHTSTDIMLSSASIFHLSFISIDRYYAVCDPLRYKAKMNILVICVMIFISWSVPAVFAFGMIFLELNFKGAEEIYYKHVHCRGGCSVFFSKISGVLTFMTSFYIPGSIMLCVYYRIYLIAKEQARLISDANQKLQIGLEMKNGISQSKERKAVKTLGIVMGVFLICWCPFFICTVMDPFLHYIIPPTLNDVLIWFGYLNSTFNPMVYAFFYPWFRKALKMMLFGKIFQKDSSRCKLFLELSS
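System: CHO-derived RD-HGA16 cells with stable Gα16 and human TAAR1. Times: 17-24 h plating, Fluo-8 75 min 37 °C, 30 min RT. Measured by: calcium-sensitive Fluo-8 signal, excitation 470-495, emission 515-575 nm. Read-out basis: % activation relative to PEA EC100 response. Control set: DMSO and PEA EC100. Repeats: no replicates (n 1).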
TAAR1 antag = human TAAR1 antagonism | Q96RJ0 | CHO RD-HGA16 TAAR1, Fluo-8 calcium fluorescence, antagonist | inhibition, % at 3 µM | 360,000 tested, 1.5% active | AID 624466;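 active means inhibition above a per-plate cutoff, the mean inhibition of test compounds on that plate plus 3 SD, cut at about 49% in these data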;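 further: 0% = DMSO plus EC80 beta-PEA response and 100% = DMSO alone without agonist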
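Test system – hTAAR1-expressing CHO RD-HGA16 cells, Gα16-coupled · Also added – β-PEA at EC80 concentration, post-compound challenge · Compound – 3 µM, single point · Incubation – dye loading 75 min at 37 °C, then 30 min room temperature · Measured by – Fluo-8 intracellular calcium dye fluorescence, real-time kinetic reads · Benchmarks – vehicle and agonist controls · Replicates – singlicate, one well per test compound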
OXTR potentiator = potentiators of human oxytocin receptor. CHO-OTR cells, Fluo-8 calcium fluorescence, potentiator mode; 0% = oxytocin EC15, 100% = EC100. AID 2445. 320,000 tested, 0.061% active. P30559. activation, % at 3 µM;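 active means activation above that plate's cutoff, the mean activation of tested compounds plus 3 SD, cut at about 6.6% in these data, passing the limit was not always enough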;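 further: 100% uses oxytocin at 75 nM as the full agonist control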
Target sequence (P30559 whole entry, looked up): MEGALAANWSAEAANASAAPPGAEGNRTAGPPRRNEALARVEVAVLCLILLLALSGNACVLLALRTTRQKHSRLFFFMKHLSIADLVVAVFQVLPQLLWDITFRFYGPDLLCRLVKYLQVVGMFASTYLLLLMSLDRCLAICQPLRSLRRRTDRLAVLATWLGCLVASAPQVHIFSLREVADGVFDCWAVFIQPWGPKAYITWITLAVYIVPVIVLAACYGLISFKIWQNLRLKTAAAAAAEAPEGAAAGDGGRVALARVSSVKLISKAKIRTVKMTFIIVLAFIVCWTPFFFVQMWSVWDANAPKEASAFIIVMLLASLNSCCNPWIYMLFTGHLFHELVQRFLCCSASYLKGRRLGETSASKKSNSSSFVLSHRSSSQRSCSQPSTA
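Material: human OTR in CHO cells. Compound: 3.0 µM, one dose. Timing: compound 6 min at room temperature before oxytocin, 100 s read. Evaluation: % activation of max/min ratio relative to oxytocin controls. Replication: single well per compound, singlicate. Signal: Fluo-8 calcium dye fluorescence.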
OXTR agonist = human OXTR agonism | activation, % at 3 µM | P30559 | CHO-OTR cells, Fluo-8 calcium fluorescence; normalized: DMSO 0%, oxytocin 100% | 320,000 tested, 0.32% active | AID 2435;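 active means activation above the mean of all tested compounds plus 3 SD, cutoff set per screening run, cut at about 20% in these data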;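 further: peak over basal fluorescence ratio from a 100 s FLIPR kinetic read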
V1R ag counter = V1a receptor agonism, counter-screen for OXTR agonists | P37288 | CHO-V1R cells, Fluo-8 calcium fluorescence, agonist mode; 0% DMSO, 100% 3 nM vasopressin | activation, % at 3 µM | 320,000 tested, 0.25% active | AID 2797;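 active means activation above the mean activation of all tested compounds plus 3 SD, per screening run, cut at about 20% in these data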;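 further: signal is peak over basal fluorescence ratio across a 100 second FLIPR read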
* hit, by the source's call; nt = no result given. Sampled rows, rich in hits. Any-hit rate of the full collection: about 2.3%.

SMILES | TAAR1 ag | TAAR1 antag | OXTR potentiator | OXTR agonist | V1R ag counter
O=C1/C(=C\c2ccc(Cl)c(Cl)c2)CN(C(=O)CCN2CCOCC2)C/C1=C/c1ccc(Cl)c(Cl)c1 | 11.7 | 56.8* | nt | nt | nt
O=S(=O)(c1ccc(F)cc1)N1CCN(c2nc(-c3cccnc3)nc3ccccc23)CC1 | 14.7 | 41.2 | -1.7 | -0.9 | 0.8
C=CCN1C=CC(=C/C=C(/C#N)C(=O)OCC)C=C1 | 31.9 | 20.5 | -8.4 | 29.1* | 21.0*
COc1ccc(OC)c(NC(=O)Nc2cccc3ccccc23)c1 | 1.9 | -5.9 | -5.2 | -1.5 | -1.3
O=C(CN1CCN(c2ccc(F)cc2)CC1)Nc1ccccc1C(=O)NCCc1ccccc1 | 17.6 | 43.3 | -3.3 | -1.4 | 0.5
CCCN(CCC)Cc1cc(=O)oc2cc(C)c(Cl)cc12 | 0.5 | -17.6 | nt | nt | nt
CCOc1cccc2sc(N(CCCN(C)C)C(=O)c3ccc(S(=O)(=O)N(CC)Cc4ccccc4)cc3)nc12 | 28.2 | 55.0* | -12.9 | 11.9 | 10.9
O=C(CN1CCCCC1)Nc1nc(-c2ccc(Cl)cc2)cs1 | 2.3 | -11.6 | nt | nt | nt
CC(=O)Nc1ccc(S(=O)(=O)Oc2cccc(N3C(=O)C4CC=CCC4C3=O)c2)cc1 (stereo not drawn) | 19.0 | 39.1 | -6.5 | 11.1 | 13.0
Cc1noc(C)c1NC(=O)N(C)C[C@@H]1Oc2ncc(Br)cc2C(=O)N([C@H](C)CO)C[C@@H]1C | 0.9 | -11.0 | nt | nt | nt
OC1CCC(Nc2ccn3nc(-c4cccc(OCc5ccccc5)c4)cc3n2)CC1 (stereo not drawn) | 15.3 | 52.8* | nt | nt | nt
O=C(CSc1nc2ccccc2c(=O)n1Cc1ccco1)NCc1ccccc1 | -2.8 | -0.3 | -1.6 | -0.8 | 0.7
CC(C)C[C@H]1COc2cccc(N3CCCCC3)c2S(=O)(=O)N1 | -1.9 | -31.7 | nt | nt | nt
CCOC(=O)C(NC(C)=O)C(=O)Nc1c(C)cccc1C (stereo not drawn) | 3.8 | -4.9 | -4.6 | 0.2 | 0.5
O=C(C1=C(O)C(=O)N(c2nccs2)C1c1ccccc1)c1cc2ccccc2o1 (stereo not drawn) | 5.2 | -37.9 | -9.4 | 20.1* | 185.6*
O=C1C2C3c4ccccc4C(c4ccccc43)C2C(=O)N1c1ccncc1 (stereo not drawn) | 1.1 | 19.8 | nt | nt | nt
Oc1cc2c(cc1O)C(c1ccccc1)CNCC2 (stereo not drawn) | 21.9 | -26.4 | -9.5 | -0.6 | -0.7
c1ccc(Cn2nnnc2C(c2cccnc2)N2CCN(c3ccccc3)CC2)cc1 (stereo not drawn) | 22.2 | 50.6* | -15.8 | 5.4 | 0.9
O=C(CN1CCCCC1)Nc1nc(-c2ccc(F)c(F)c2)cs1 | 12.8 | 49.2* | -9.1 | 0.8 | 7.1
Cc1cc(Nc2cccc(Br)c2)cc(=O)n1-c1cccc(Br)c1 | -0.4 | -22.2 | nt | nt | nt
O=C(COC(=O)Cn1cnc2ccccc2c1=O)Nc1ccccc1OC(F)F | 1.5 | -4.1 | -0.9 | -0.2 | -0.4
O=C(Nc1ccc(S(=O)(=O)N2CCOCC2)cc1)c1cc(-c2cc(Cl)ccc2O)n[nH]1 | 19.7 | 56.0* | -7.8 | 7.0 | 12.7
O=C(Nc1ccncc1)Nc1ccc(F)c(Cl)c1 | 49.2* | 19.4 | -15.2 | 6.6 | 5.4
Cc1cc(C)n(-c2nc(Nc3ccccc3C)nc(-n3nc(C)cc3C)n2)n1 | 39.1* | 87.5* | -22.6 | 19.1 | 5.1
O=C(NNC(=S)NC(=O)c1ccccc1[N+](=O)[O-])c1ccccc1[N+](=O)[O-] | -0.5 | -5.2 | 0.8 | -0.1 | -0.2
SMILES | TAAR1 ag | TAAR1 antag | OXTR potentiator | OXTR agonist | V1R ag counter
CCC(=O)c1cccc(-c2ccccc2)c1CC | -2.3 | -10.8 | nt | nt | nt
COc1ccccc1OCC(=O)NNC(=O)C1CCN(c2ncnc3sc(C)c(C)c23)CC1 | 8.7 | 43.8 | -6.6 | 1.9 | 4.6
COC(=O)c1ccc(C(=O)OC)c(NC(=O)CN2CCN(c3ccccc3OC)CC2)c1 | 7.9 | 51.9* | -8.2 | -0.6 | -0.8
Cc1ccc(S(=O)(=O)Nc2ccccc2-c2ccccc2NS(=O)(=O)c2ccc(C)cc2)cc1 | 0.2 | 49.2* | -15.5 | 0.6 | 1.8
O=C(C1CCN(c2ncnc3c2nc2n3CCCCC2)CC1)N1CCN(c2cccc(Cl)c2)CC1 | 9.4 | 63.4* | -7.8 | 5.4 | 13.7
OC1(c2ccc(F)cc2)CSC(=Nc2cccnc2)N1Cc1ccco1 (stereo not drawn) | 2.2 | 18.5 | -15.2 | -2.7 | 1.8
CCOCCCNC(=O)C(NC(=O)c1ccc2c(c1)OCO2)c1ccc(Cl)cc1 (stereo not drawn) | 5.7 | -26.9 | -4.2 | 1.1 | 1.6
O=[N+]([O-])c1ccc(NC(=S)NCCc2ccc(Cl)cc2)cc1 | 8.2 | 56.8* | -31.4 | 14.9 | 7.5
Clc1ccc(CSc2nnc(-c3ccncc3)s2)cc1 | 5.9 | -11.2 | -1.7 | -0.3 | 0.7
COc1cccc(N/N=C(\C#N)S(=O)(=O)C(C)(C)C)c1 | 8.1 | -9.7 | -19.2 | 1.5 | 3.4
CC1=C(C(=O)OC2CCCC2)C(c2coc3ccccc3c2=O)C2=C(CC(C)(C)CC2=O)N1 (stereo not drawn) | 1.9 | -33.6 | 0.6 | 0.6 | -1.7
COCCNC(=O)C(c1cccs1)N(Cc1ccccc1)C(=O)Cn1nnc2ccccc21 (stereo not drawn) | 16.7 | 2.5 | -6.9 | 0.1 | 0.8
CC(=O)Nc1cccc(NC(=O)CSc2ncc(-c3ccc(Cl)cc3)n2Cc2ccco2)c1 | 17.9 | 84.6* | -22.5 | 12.7 | 11.3
C=CCN(c1ccccc1Cl)S(=O)(=O)c1cccc(C(=O)NCCc2ccc(OC)cc2)c1 | 4.7 | 60.6* | -12.5 | -0.9 | 2.1
NC(COCc1ccccc1)c1csc(Nc2ccc(C(=O)c3ccccc3)cc2)n1 (stereo not drawn) | 49.9* | 42.7 | nt | nt | nt
CC(C)c1cccc(-c2csc(C(C)(O)c3ccncc3)n2)c1 (stereo not drawn) | 2.5 | 16.7 | nt | nt | nt
CC(C)CNc1ncnc2c1ncn2[C@H]1CN(Cc2cccc3ccccc23)C[C@@H](CO)O1 | 5.1 | 6.6 | nt | nt | nt
CC(C)CCNC(=O)C(c1cccnc1)N(CCc1ccccc1)C(=O)Cn1nnc2ccccc21 (stereo not drawn) | 39.4* | 8.1 | -5.5 | -0.6 | -0.3
O=C(O)C1C2C=CC(C2)C1C(=O)NCc1ccccn1 (stereo not drawn) | nt | nt | -10.1 | -0.3 | 3.9
COc1ccc(F)cc1-c1cc(C(=O)NCc2cc(C(F)(F)F)cc(C(F)(F)F)c2)[nH]n1 | 4.2 | -23.5 | nt | nt | nt
